ChEMBL document CHEMBL3853270, “Influence of Birch Bark Triterpenes on Keratinocytes and Fibroblasts from Diabetic and Nondiabetic Donors” (2016)

Columns and labels:
Type in all cases: functional
Fibroblast [1] = experiment: Effect on antiinflammatory related gene expression in diabetic adult human primary fibroblasts assessed as NFKBIA mRNA levels at 9.81 uM after 6 hrs by qPCR analysis
Procedure, shortened: (§1)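 Primary dermal fibroblasts from one nondiabetic young, one nondiabetic adult and one diabetic adult donor; 320 000 cells per sample, 6 h at 1.96 or 9.81 μM. RNA measured on a high-throughput qPCR chip. Fold change versus 0.1% DMSO control, four independent experiments, SD, one-way ANOVA with Bonferroni post-test.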

Fibroblast [2] = experiment: Effect on growth factors related gene expression in diabetic adult human primary fibroblasts assessed as FGF2 mRNA levels at 1.96 uM after 6 hrs by qPCR analysis
Procedure, shortened: (§2)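 Primary human dermal fibroblasts (young or adult nondiabetic, adult diabetic donor) were treated for 6 h against a 0.1% DMSO solvent control. RNA from 320 000 cells per sample was measured by Fluidigm Biomark high-throughput qPCR. Values are fold change relative to solvent control, from four independent experiments, with SD. One-way ANOVA with Bonferroni post-test was applied.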

Fibroblast [3] = experiment: Effect on pro-inflammatory related gene expression in diabetic adult human primary fibroblasts assessed as IL6 mRNA levels at 1.96 uM after 6 hrs by qPCR analysis; procedure, shortened: as §2
Fibroblast [4] = experiment: Effect on antiinflammatory related gene expression in non-diabetic young human primary fibroblasts assessed as NFKBIA mRNA levels at 9.81 uM after 6 hrs by qPCR analysis; procedure, shortened: as §1
Fibroblast [5] = experiment: Effect on growth factors related gene expression in non-diabetic young human primary fibroblasts assessed as FGF2 mRNA levels at 9.81 uM after 6 hrs by qPCR analysis; procedure, shortened: as §2
Keratinocyte = experiment: Effect on cellular connection related gene expression in diabetic adult human primary keratinocytes assessed as GJB2 mRNA levels at 9.81 uM after 6 hrs by qPCR analysis

C=C(C)[C@@H]1CC[C@]2(CO)CC[C@]3(C)[C@H](CC[C@@H]4[C@@]5(C)CC[C@H](O)C(C)(C)[C@@H]5CC[C@]43C)[C@@H]12 [BETULIN]
fold change (FC) (Fibroblast [1]): 1.4
fold change (FC) (Fibroblast [2]): 2
fold change (FC) (Fibroblast [3]): 14.9
fold change (FC) (Fibroblast [4]): 3.2
fold change (FC) (Fibroblast [5]): 1.8
fold change (FC) (Keratinocyte): 0.9
